Our source for the MIC and ED50 values is ChEMBL document CHEMBL1122708, “Preparation and antibacterial activities of new 1,2,3-diazaborine derivatives and analogues” (1984).

In assay [1] the test system is Neisseria gonorrhoeae. In words: Minimum inhibitory concentration of compound against Neisseria gonorrhoeae W2. The class given is functional. The method in brief: (§1)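 Agar dilution on Kellogg agar, 10⁶ colony forming units, incubated 20 h at 36 °C in 5% CO₂; MIC is the lowest concentration giving no visible growth.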
Assay [2] concerns Klebsiella aerogenes. Put plainly: Minimum inhibitory concentration of compound against Enterobacter aerogenes delta 220. The assay is classed as functional.
Assay [3] deals with Klebsiella pneumoniae. Put plainly: Minimum inhibitory concentration of compound against Klebsiella pneumoniae delta 217. The assay is classed as functional.
For assay [4], the system named is Proteus mirabilis. Put plainly: Minimum inhibitory concentration against Proteus mirabilis delta 89. The assay is classed as functional.
Assay [5] deals with Escherichia coli. In words: Minimum inhibitory concentration of compound against Escherichia coli delta 120. The assay is classed as functional.
Assay [6] relates to Neisseria gonorrhoeae. Put plainly: Minimum inhibitory concentration of compound against Neisseria gonorrhoeae AS 7720. The class given is functional. In outline:
as §1

Assay [7] deals with Escherichia coli. In words: Antibacterial activity againist Escherichia coli 120 infected NMRI mice after peroral administration. The assay is classed as functional. As to conditions: po. The method in brief: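 ED50 in NMRI mice infected intraperitoneally with E. coli 120; compound given orally immediately and 5 h after infection.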
In assay [8] the test system is Salmonella typhimurium. Put plainly: Minimum inhibitory concentration of compound against Salmonella Typhimurium delta 119. The class given is functional, Salmonella enterica subsp. enterica serovar Typhimurium. The note with it: Salmonella enterica.
The test system of assay [9] is Escherichia coli. Put plainly: Antibacterial activity againist Escherichia coli 120 infected NMRI mice after subcutaneous administration. The note with it: sc. The class given is functional. In outline:
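ED50 in NMRI mice infected intraperitoneally with E. coli 120; compound given subcutaneously immediately and 5 h after infection.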

Values after ≈ are worked out from the molar mass of the structure shown. Some results are limits rather than exact numbers.

As usually defined, the MIC is the lowest concentration that inhibits growth of the organism. For orientation: ED50 means the dose that gives a 50% effect, or the effect in half of the subjects. A lower ED50 goes with an effect at a small dose. With `CCCS(=O)(=O)N1N=Cc2cc(Cl)ccc2B1O`, the MIC was determined as 2 µg/mL (≈ 6.98 µM) in [1]; 25 µg/mL (≈ 87.2 µM) in assay [2]; 1.56 µg/mL (≈ 5.44 µM) in assay [3]; 2.5 µg/mL (≈ 8.72 µM) in assay [4]; 10 µg/mL (≈ 34.9 µM) in assay [5]; 2 µg/mL (≈ 6.98 µM) in assay [6]. For the same molecule, in [8], the MIC was 3.12 µg/mL (≈ 10.9 µM). The molecule also displayed an ED50 in [7] of 14 mg/kg.

In the case of `Cc1ccc2c(c1)C=NN(S(C)(=O)=O)B2O`, the MIC was greater than 8 µg/mL in [1]; greater than 50 µg/mL in assay [2]; 6.25 µg/mL (≈ 26.3 µM) in [3]; 25 µg/mL (≈ 105 µM) in [4]; 25 µg/mL (≈ 105 µM) in assay [5]; greater than 8 µg/mL in assay [6]. This molecule came in with an MIC in assay [8] of 12.5 µg/mL (≈ 52.5 µM). In addition, it took a dose of 42 mg/kg to reach the 50% effect level in assay [7] (ED50).

On to `O=S(=O)(c1ccccc1)N1N=Cc2ccc(O)cc2B1O`, for which the MIC is greater than 8 µg/mL in [1]; greater than 50 µg/mL in [2]; 50 µg/mL (≈ 165 µM) in assay [3]; 50 µg/mL (≈ 165 µM) in [4]; 50 µg/mL (≈ 165 µM) in assay [5]; greater than 8 µg/mL in assay [6]. In assay [8], this molecule showed an MIC of 12.5 µg/mL (≈ 41.4 µM). In addition, the 50% effect level in assay [7] (ED50) was put at a dose of 100 mg/kg.

As for `O=S(=O)(c1ccccc1)N1N=Cc2sc(Br)cc2B1O`, the MIC in assay [1] came to 2 µg/mL (≈ 5.39 µM); in assay [2] it was 12.5 µg/mL (≈ 33.7 µM); in [3] it was 0.78 µg/mL (≈ 2.1 µM); in [4] it was 1.56 µg/mL (≈ 4.2 µM); in assay [5] it was 3.12 µg/mL (≈ 8.41 µM); in assay [6], 1 µg/mL (≈ 2.7 µM). The same molecule had a minimum inhibitory concentration (MIC) in assay [8] of 0.78 µg/mL (≈ 2.1 µM). In addition, the ED50 in assay [7] was roughly 20 mg/kg.

`CC(=O)Nc1ccc(S(=O)(=O)N2N=Cc3sc(Br)cc3B2O)cc1`: the minimal inhibitory concentration (MIC) in [1] stood at 1 µg/mL (≈ 2.34 µM); in assay [2], 25 µg/mL (≈ 58.4 µM); in assay [3], 3.12 µg/mL (≈ 7.29 µM); in assay [4], 3.12 µg/mL (≈ 7.29 µM); in [5], 25 µg/mL (≈ 58.4 µM); in assay [6] it was 1 µg/mL (≈ 2.34 µM). The same molecule came in with a minimum inhibitory concentration (MIC) in assay [8] of 3.12 µg/mL (≈ 7.29 µM). For the same molecule, the ED50 in assay [7] turned out to be 55 mg/kg.

`Cc1ccc(S(=O)(=O)N2N=Cc3cc(N4CCCC4)ccc3B2O)cc1`: the MIC in assay [2], in assay [3], in [4], in assay [5] and in assay [8] was greater than 50 µg/mL throughout. Also, the ED50 in assay [9] was greater than 300 mg/kg.

In the case of `CCCS(=O)(=O)N1N=Cc2c(ccn2C)B1O`, the MIC was greater than 8 µg/mL in assay [1]; greater than 50 µg/mL in assay [2]; 25 µg/mL (≈ 98 µM) in [3]; greater than 50 µg/mL in [4]; greater than 50 µg/mL in assay [5]; greater than 8 µg/mL in [6]. This molecule had a minimal inhibitory concentration (MIC) in [8] greater than 50 µg/mL. The molecule further registered an ED50 in assay [7] greater than 300 mg/kg.

Regarding `Cc1ccc(S(=O)(=O)N2N=Cc3ccc(Cl)cc3B2O)cc1`, the MIC in assay [1] was greater than 8 µg/mL; in assay [2], greater than 50 µg/mL; in assay [3], 12.5 µg/mL (≈ 37.4 µM); in assay [4] it was 25 µg/mL (≈ 74.7 µM); in [5] it was greater than 50 µg/mL; in assay [6], 1 µg/mL (≈ 2.99 µM). The molecule also yielded an MIC in assay [8] of 12.5 µg/mL (≈ 37.4 µM). The same molecule yielded an ED50 in [7] of roughly 50 mg/kg.

As for `Cc1ccc(S(=O)(=O)N2N=Cc3sc(Br)cc3B2O)c(Cl)c1`, the MIC in assay [1] was found to be 1 µg/mL (≈ 2.38 µM); in assay [2], 50 µg/mL (≈ 119 µM); in assay [3], 6.25 µg/mL (≈ 14.9 µM); in [4], 3.12 µg/mL (≈ 7.44 µM); in assay [5], 50 µg/mL (≈ 119 µM); in assay [6], 0.25 µg/mL (≈ 0.596 µM). In assay [8], this molecule displayed an MIC of 12.5 µg/mL (≈ 29.8 µM). The molecule further came in with an ED50 in assay [7] of 39 mg/kg.

Turning to `Cc1ccc(S(=O)(=O)N2N=Cc3cc(Br)sc3B2O)cc1`, the MIC in assay [1] is greater than 8 µg/mL; in [2], greater than 50 µg/mL; in assay [3], greater than 50 µg/mL; in [4], 25 µg/mL (≈ 64.9 µM); in assay [5], greater than 50 µg/mL; in assay [6], greater than 8 µg/mL. This molecule displayed an MIC in assay [8] greater than 50 µg/mL. For the same molecule, the ED50 in [7] was greater than 300 mg/kg.

Consider `Cc1cc(C)c(S(=O)(=O)N2N=Cc3sc(Br)cc3B2O)c(C)c1`, for which the MIC in [1] is 2 µg/mL (≈ 4.84 µM); in assay [2], greater than 50 µg/mL; in [3], 25 µg/mL (≈ 60.5 µM); in [4] it was 2.5 µg/mL (≈ 6.05 µM); in assay [5], greater than 50 µg/mL; in [6], 1 µg/mL (≈ 2.42 µM). This molecule showed an MIC in assay [8] greater than 50 µg/mL. The ED50 in assay [7] was greater than 600 mg/kg.

As to `CCCS(=O)(=O)N1N=Cc2cc(CC)sc2B1O`, the MIC amounted to 0.5 µg/mL (≈ 1.75 µM) in [1]; 5 µg/mL (≈ 17.5 µM) in [2]; 0.31 µg/mL (≈ 1.08 µM) in assay [3]; 1.25 µg/mL (≈ 4.37 µM) in assay [4]; 2.5 µg/mL (≈ 8.74 µM) in [5]; 0.5 µg/mL (≈ 1.75 µM) in assay [6]. This molecule also came in with an MIC in [8] of 0.31 µg/mL (≈ 1.08 µM). Besides, the ED50 in [7] is 4 mg/kg.

For `Cc1ccc(S(=O)(=O)N2N=Cc3cc4c(cc3B2O)C=NN(S(=O)(=O)c2ccc(C)cc2)B4O)cc1`, the MIC in assay [1] is greater than 8 µg/mL; in assay [2], greater than 50 µg/mL; in assay [3], greater than 50 µg/mL; in [4], 50 µg/mL (≈ 95.8 µM); in assay [5], greater than 50 µg/mL; in [6] it was greater than 8 µg/mL. In [8], this molecule showed a minimal inhibitory concentration (MIC) greater than 50 µg/mL. The molecule also displayed an ED50 in [7] greater than 300 mg/kg.

As for `CC(C)CS(=O)(=O)N1N=Cc2sc(Br)cc2B1O`, the minimal inhibitory concentration (MIC) in assay [1] stood at 2 µg/mL (≈ 5.7 µM); in assay [2], 12.5 µg/mL (≈ 35.6 µM); in assay [3] it was 1.56 µg/mL (≈ 4.44 µM); in [4], 6.25 µg/mL (≈ 17.8 µM); in assay [5], 12.5 µg/mL (≈ 35.6 µM); in assay [6], 2 µg/mL (≈ 5.7 µM). For the same molecule, the lowest concentration to inhibit growth in [8] (MIC) was 1.56 µg/mL (≈ 4.44 µM). It took a dose of 73 mg/kg to reach the 50% effect level in assay [7] (ED50).
